Assays:
[1] = system: Blood; experiment: Biodistribution in blood of C57BL/6J mouse harboring mouse B16-Bl6 cells at 9 to 12 MBq, iv after 3 hrs by PET analysis; format: ADME, organism-based; details: in vivo
Procedure, shortened: (§1)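 Ex vivo dissection in B16Bl6-bearing C57BL/6J mice (3x10⁵ cells s.c. right shoulder), done at day 10 or 14 after implantation. The ¹⁸F tracer was given i.v. at 9-12 MBq. Mice were killed by CO₂ at 1, 2 or 3 h. Tumor, organs and tissues were excised, weighed and gamma-counted, then decay-corrected and expressed as %ID/g. n=3-6 per group; mean ± SD.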

[2] = system: Muscle tissue; experiment: Biodistribution in muscle of C57BL/6J mouse harboring mouse B16-Bl6 cells at 9 to 12 MBq, iv after 3 hrs by PET analysis; format: ADME, organism-based; details: in vivo; procedure, shortened: as §1
[3] = system: Mus musculus; experiment: Biodistribution in small intestine of C57BL/6J mouse harboring mouse B16-Bl6 cells at 9 to 12 MBq, iv after 3 hrs by PET analysis; format: ADME, organism-based; details: in vivo; procedure, shortened: as §1
[4] = system: Muscle tissue; experiment: Biodistribution in muscle of C57BL/6J mouse harboring mouse B16-Bl6 cells at 9 to 12 MBq, iv after 1 hr by PET analysis; format: ADME, organism-based; details: in vivo; procedure, shortened: as §1
[5] = system: Mus musculus; experiment: Ratio of drug level in tumor to bone in C57BL/6J mouse harboring mouse B16-Bl6 cells at 9 to 12 MBq, iv after 3 hrs by PET analysis; details: in vivo
[6] = system: Mus musculus; experiment: Biodistribution in eyes of C57BL/6J mouse harboring mouse B16-Bl6 cells at 9 to 12 MBq, iv after 2 hrs by PET analysis; format: ADME, organism-based, Eye; details: in vivo; procedure, shortened: as §1
[7] = system: Mus musculus; experiment: Biodistribution in eyes of C57BL/6J mouse harboring mouse B16-Bl6 cells at 9 to 12 MBq, iv after 1 hr by PET analysis; format: ADME, organism-based, Eye; details: in vivo; procedure, shortened: as §1
[8] = system: Mus musculus; experiment: Biodistribution in colon and feces of C57BL/6J mouse harboring mouse B16-Bl6 cells at 9 to 12 MBq, iv after 3 hrs by PET analysis; format: ADME, organism-based; details: in vivo; procedure, shortened: as §1
[9] = system: Blood; experiment: Biodistribution in blood of C57BL/6J mouse harboring mouse B16-Bl6 cells at 9 to 12 MBq, iv after 2 hrs by PET analysis; format: ADME, organism-based; details: in vivo; procedure, shortened: as §1
[10] = Octanol-water partition coefficient, log D of the compound at pH 7.4; format: physicochemical
Procedure, shortened: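 About 74 kBq radiotracer was shaken in PBS pH 7.4 / octanol (1:1 mL), vortexed 1 min three times at room temperature, then centrifuged (3,000 rpm, 5 min). Both phases were gamma-counted. Three independent experiments in duplicate.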

[11] = system: Mus musculus; experiment: Biodistribution in tumor of C57BL/6J mouse harboring mouse B16-Bl6 cells at 8 to 12 MBq, iv after 1 hr by PET analysis; format: ADME, organism-based, Neoplasm; details: in vivo
Procedure, shortened: (§2)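 Static whole-body PET at 1 h after tail-vein injection of [18F]tracer (9-12 MBq/0.15 mL) in C57BL/6J mice carrying subcutaneous B16Bl6 shoulder tumours (3x10⁵ cells), imaged day 10 or 14. Mice under ketamine/xylazine ip. 25 min acquisition, OSEM reconstruction. ROI % ID/g = counts/g/min ÷ injected dose; ratios = tumour % ID/g ÷ organ % ID/g. n=2-8; mean ± SD.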

[12] = system: Zone of skin; experiment: Biodistribution in skin of C57BL/6J mouse harboring mouse B16-Bl6 cells at 9 to 12 MBq, iv after 3 hrs by PET analysis; format: ADME, organism-based; details: in vivo; procedure, shortened: as §1
[13] = system: Brain; experiment: Biodistribution in brain of C57BL/6J mouse harboring mouse B16-Bl6 cells at 9 to 12 MBq, iv after 1 hr by PET analysis; format: ADME, organism-based; details: in vivo; procedure, shortened: as §1
[14] = system: Mus musculus; experiment: Biodistribution in cecum of C57BL/6J mouse harboring mouse B16-Bl6 cells at 9 to 12 MBq, iv after 2 hrs by PET analysis; format: ADME, organism-based, Caecum; details: in vivo; procedure, shortened: as §1
[15] = system: Kidney; experiment: Biodistribution in kidney of C57BL/6J mouse harboring mouse B16-Bl6 cells at 9 to 12 MBq, iv after 2 hrs by PET analysis; format: ADME, organism-based; details: in vivo; procedure, shortened: as §1
[16] = system: Lung; experiment: Biodistribution in lung of C57BL/6J mouse harboring mouse B16-Bl6 cells at 9 to 12 MBq, iv after 3 hrs by PET analysis; format: ADME, organism-based; details: in vivo; procedure, shortened: as §1
[17] = system: Mus musculus; experiment: Ratio of drug level in tumor to muscle in C57BL/6J mouse harboring mouse B16-Bl6 cells at 9 to 12 MBq, iv after 3 hrs by PET analysis; details: in vivo
[18] = system: Muscle tissue; experiment: Biodistribution in muscle of C57BL/6J mouse harboring mouse B16-Bl6 cells at 9 to 12 MBq, iv after 2 hrs by PET analysis; format: ADME, organism-based; details: in vivo; procedure, shortened: as §1
[19] = system: Bone; experiment: Biodistribution in bone of C57BL/6J mouse harboring mouse B16-Bl6 cells at 8 to 12 MBq, iv after 1 hr by PET analysis; format: ADME, organism-based, Bone element; details: in vivo
Procedure, shortened: (§3)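 C57BL/6J mice were inoculated s.c. on the right shoulder with 3x10⁵ B16Bl6 cells in PBS under isoflurane, and imaged at day 10 or 14 (tumor volume 431.8 ± 154.3 mm³). The ¹⁸F tracer was given i.v. via tail vein, 8-12 MBq (methods: 9-12 MBq/0.15 mL). Under ketamine/xylazine i.p., a 25-min whole-body static PET scan ran at 1 h. ROI %ID/g = counts/g/min ÷ injected dose. n=2-8; mean ± SD.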

[20] = system: Mus musculus; experiment: Biodistribution in tumor of C57BL/6J mouse harboring mouse B16-Bl6 cells at 9 to 12 MBq, iv after 3 hrs by PET analysis; format: ADME, organism-based, Neoplasm; details: in vivo
Procedure, shortened: (§4)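 Ex vivo biodistribution. C57BL/6J mice bearing subcutaneous B16Bl6 tumours (3x10⁵ cells, shoulder), day 10 or 14, received [18F]tracer iv (9-12 MBq). They were killed by CO₂ at 1, 2 or 3 h. Tumours and organs were excised, weighed and gamma-counted. Results are decay-corrected % ID/g; ratios are tumour over tissue. n=3-6 per group; mean ± SD.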

[21] = system: Liver; experiment: Biodistribution in liver of C57BL/6J mouse harboring mouse B16-Bl6 cells at 9 to 12 MBq, iv after 3 hrs by PET analysis; format: ADME, organism-based; details: in vivo; procedure, shortened: as §1
[22] = system: Mus musculus; experiment: Biodistribution in small intestine of C57BL/6J mouse harboring mouse B16-Bl6 cells at 9 to 12 MBq, iv after 2 hrs by PET analysis; format: ADME, organism-based; details: in vivo; procedure, shortened: as §1
[23] = system: Mus musculus; experiment: Biodistribution in eye of C57BL/6J mouse harboring mouse B16-Bl6 cells at 8 to 12 MBq, iv after 1 hr by PET analysis; format: ADME, organism-based; details: in vivo; procedure, shortened: as §3
[24] = Ratio of drug level in tumor to bone in C57BL/6J mouse harboring mouse B16-Bl6 cells at 8 to 12 MBq, iv after 1 hr by PET analysis; format: ADME, organism-based; details: in vivo; procedure, shortened: as §2
[25] = Ratio of drug level in tumor to blood in C57BL/6J mouse harboring mouse B16-Bl6 cells at 9 to 12 MBq, iv after 1 hr by PET analysis; format: ADME, organism-based; procedure, shortened: as §4
[26] = system: Kidney; experiment: Biodistribution in kidney of C57BL/6J mouse harboring mouse B16-Bl6 cells at 9 to 12 MBq, iv after 1 hr by PET analysis; format: ADME, organism-based; details: in vivo; procedure, shortened: as §1
[27] = system: Bone; experiment: Biodistribution in bones of C57BL/6J mouse harboring mouse B16-Bl6 cells at 9 to 12 MBq, iv after 3 hrs by PET analysis; format: ADME, organism-based, Bone element; details: in vivo; procedure, shortened: as §1
[28] = system: Mus musculus; experiment: Biodistribution in cecum of C57BL/6J mouse harboring mouse B16-Bl6 cells at 9 to 12 MBq, iv after 3 hrs by PET analysis; format: ADME, organism-based, Caecum; details: in vivo; procedure, shortened: as §1

Structure (SMILES): CCN(CCNC(=O)c1cnc2cc(I)ccc2n1)CCOCCOCCOCCOCCOCCOCCOCC[18F]
- Drug uptake [1]: 0.99 % ID/g
- Drug uptake [2]: 1.11 % ID/g
- Drug uptake [3]: 18.62 % ID/g
- Drug uptake [4]: 1.07 % ID/g
- Ratio [5]: 2.16
- Drug uptake [6]: 12.1 % ID/g
- Drug uptake [7]: 12.24 % ID/g
- Drug uptake [8]: 12.63 % ID/g
- Drug uptake [9]: 1.37 % ID/g
- logD [10]: 0.95
- Drug uptake [11]: 6.63 % ID/g
- Drug uptake [12]: 1.47 % ID/g
- Drug uptake [13]: 1.03 % ID/g
- Drug uptake [14]: 12.1 % ID/g
- Drug uptake [15]: 3.52 % ID/g
- Drug uptake [16]: 2.37 % ID/g
- Ratio [17]: 6.64
- Drug uptake [18]: 1.04 % ID/g
- Drug uptake [19]: 2.48 % ID/g
- Drug uptake [20]: 6.76 % ID/g
- Drug uptake [21]: 2.6 % ID/g
- Drug uptake [22]: 19.51 % ID/g
- Drug uptake [23]: 5.53 % ID/g
- Ratio [24]: 2.67
- Kp at 1 h [25]: 8.29
- Drug uptake [26]: 3.6 % ID/g
- Drug uptake [27]: 3.61 % ID/g
- Drug uptake [28]: 29.31 % ID/g

Structure (SMILES): CCN(CCNC(=O)c1cnc2cc(I)ccc2n1)CCOCCOCCOCC[18F]
- Drug uptake [1]: 0.8 % ID/g
- Drug uptake [2]: 0.81 % ID/g
- Drug uptake [3]: 3.91 % ID/g
- Drug uptake [4]: 1.17 % ID/g
- Ratio [5]: 3.7
- Drug uptake [6]: 18.17 % ID/g
- Drug uptake [7]: 18.36 % ID/g
- Drug uptake [8]: 8.09 % ID/g
- Drug uptake [9]: 1.12 % ID/g
- logD [10]: 1.52
- Drug uptake [11]: 14.33 % ID/g
- Drug uptake [12]: 1.05 % ID/g
- Drug uptake [13]: 1.82 % ID/g
- Drug uptake [14]: 8.94 % ID/g
- Drug uptake [15]: 2.18 % ID/g
- Drug uptake [16]: 1.6 % ID/g
- Ratio [17]: 14.46
- Drug uptake [18]: 0.92 % ID/g
- Drug uptake [19]: 1.98 % ID/g
- Drug uptake [20]: 11.55 % ID/g
- Drug uptake [21]: 1.99 % ID/g
- Drug uptake [22]: 4.28 % ID/g
- Drug uptake [23]: 10.5 % ID/g
- Ratio [24]: 7.65
- Kp at 1 h [25]: 10.2
- Drug uptake [26]: 3.46 % ID/g
- Drug uptake [27]: 3.27 % ID/g
- Drug uptake [28]: 10.79 % ID/g
